Assay results taken from ChEMBL document CHEMBL1138356, “Design and synthesis of human immunodeficiency virus entry inhibitors: sulfonamide as an isostere for the alpha-ketoamide group” (J Med Chem, 2007).

Legend:
[1] = system: Human immunodeficiency virus 1; experiment: Antiviral activity against HIV1 pseudovirus in U87 cells expressing CD4 and CCR5 after 72 hrs by M33 pseudotyped assay; format: functional, organism-based, U-87MG ATCC; conditions: Human immunodeficiency virus 1, U-87 MG
Summary of the method: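 M33 pseudotyped viral attachment assay giving IC50 values. Specificity for HIV was judged by counter-screening against AMLV-pseudotyped virus at concentrations above 100× the M33 IC50.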

[2] = Cytotoxicity against human U87 cells expressing CD4 and CXCR4; format: cell-based, U-87MG ATCC

SMILES	IC50 [1]	CC50 [2]
C[C@@H]1CN(C(=O)c2ccccc2)CCN1S(=O)(=O)c1c[nH]c2c(-n3nccn3)ccc(F)c12	0.2 µM	> 40 µM
CC1(C)CN(C(=O)c2ccccc2)CCN1S(=O)(=O)c1c[nH]c2ncccc12	> 20 µM	> 40 µM
C[C@@H]1CN(C(=O)c2ccccc2)CCN1S(=O)(=O)c1c[nH]c2ccccc12	0.43 µM	> 40 µM
C[C@@H]1CN(S(=O)(=O)c2c[nH]c3ncccc23)CCN1C(=O)c1ccccc1	13 µM	> 40 µM
CC1CN(C(=O)c2ccccc2)CCN1S(=O)(=O)c1c[nH]c2c(-c3cc[nH]n3)nccc12 (racemic)	0.14 µM	> 40 µM
C[C@H]1CN(C(=O)c2ccccc2)CCN1S(=O)(=O)c1c[nH]c2ncccc12	> 20 µM	> 40 µM
C[C@@H]1CN(C(=O)c2ccccc2)CCN1S(=O)(=O)c1c[nH]c2c(-n3ccnn3)ccc(F)c12	0.15 µM	> 40 µM
NC(=O)[C@@H]1CN(C(=O)c2ccccc2)CCN1S(=O)(=O)c1c[nH]c2ncccc12	> 20 µM	> 40 µM
Cc1ccc(C(=O)N2CCN(S(=O)(=O)c3c[nH]c4ncccc34)C(C)C2)cc1 (racemic)	12.4 µM	> 40 µM
C[C@@H]1CN(C(=O)c2ccccc2)CCN1S(=O)(=O)c1c[nH]c2c(-n3ccnn3)ncc(F)c12	0.007 µM	> 40 µM
CC1CN(C(=O)c2cccs2)CCN1S(=O)(=O)c1c[nH]c2ncccc12 (racemic)	4.6 µM	> 40 µM
C[C@@H]1CN(C(=O)c2ccn(C)n2)CCN1S(=O)(=O)c1c[nH]c2ncccc12	2.4 µM	> 40 µM
CC1CN(C(=O)c2ccccc2)CCN1S(=O)(=O)c1c[nH]c2c(Cl)nccc12 (racemic)	11 µM	> 40 µM
Cc1ccc(C(=O)N2CCN(S(=O)(=O)c3c[nH]c4ncccc34)[C@H](C)C2)s1	2.3 µM	> 40 µM
C[C@@H]1CN(C(=O)c2cccc(Cl)c2)CCN1S(=O)(=O)c1c[nH]c2ncccc12	8.4 µM	> 40 µM
C[C@@H]1CN(C(=O)c2ccccc2)CCN1S(=O)(=O)c1c[nH]c2c(-n3cncn3)ccc(F)c12	0.5 µM	> 40 µM
C[C@@H]1CN(C(=O)c2ccccc2)CCN1S(=O)(=O)c1c[nH]c2c(-n3ccnn3)nccc12	0.027 µM	> 40 µM
CC1CN(C(=O)c2ccccc2)CCN1S(=O)(=O)c1c[nH]c2c(-c3cccnc3)nccc12 (racemic)	0.64 µM	> 40 µM
CC1CN(C(=O)c2ccccc2)CCN1S(=O)(=O)c1c[nH]c2c(-n3cncn3)nccc12 (racemic)	0.2 µM	> 40 µM
C[C@@H]1CN(C(=O)c2ccccc2)CCN1S(=O)(=O)c1c[nH]c2c(-n3cc(CO)nn3)nccc12	0.25 µM	> 40 µM
CC1CN(C(=O)c2ccccc2)CCN1S(=O)(=O)c1c[nH]c2c(-n3cccn3)nccc12 (racemic)	0.3 µM	> 40 µM
C[C@@H]1CN(C(=O)c2ccccc2)CCN1S(=O)(=O)c1c[nH]c2ncccc12	0.86 µM	> 40 µM

SMILES	IC50 [1]	CC50 [2]
CC1CN(C(=O)c2cnc3ccccc3n2)CCN1S(=O)(=O)c1c[nH]c2ncccc12 (racemic)	5.4 µM	> 40 µM
O=C(C(=O)N1CCN(C(=O)c2ccccc2)CC1)c1c[nH]c2ncccc12	0.52 µM	> 40 µM
C[C@@H]1CN(C(=O)c2csc(N)n2)CCN1S(=O)(=O)c1c[nH]c2ncccc12	0.52 µM	> 40 µM
CC1CN(C(=O)c2ccccc2)CCN1S(=O)(=O)c1c[nH]c2c(Cl)nc(Cl)cc12 (racemic)	> 40 µM	> 40 µM
COc1cccc2[nH]cc(S(=O)(=O)N3CCN(C(=O)c4ccccc4)C[C@H]3C)c12	4.2 µM	> 40 µM
C[C@@H]1CN(C(=O)c2ccccc2)CCN1S(=O)(=O)c1c[nH]c2c(C#N)cc(F)cc12	10 µM	> 40 µM
C[C@@H]1CN(C(=O)c2cc3ccccc3o2)CCN1S(=O)(=O)c1c[nH]c2ncccc12	3 µM	> 40 µM
CC1CN(C(=O)c2ccc3[nH]ccc3c2)CCN1S(=O)(=O)c1c[nH]c2ncccc12 (racemic)	4.6 µM	> 40 µM
C[C@@H]1CN(C(=O)c2ccccc2)CCN1S(=O)(=O)c1c[nH]c2ccc(F)cc12	3.6 µM	> 40 µM
CC1CN(C(=O)c2ccccc2)CCN1S(=O)(=O)c1c[nH]c2c(-c3ncon3)nccc12 (racemic)	1.24 µM	> 40 µM
O=C(c1ccccc1)N1CCN(S(=O)(=O)c2c[nH]c3ncccc23)CC1	22 µM	> 40 µM
CC1CN(C(=O)c2ccc3scnc3c2)CCN1S(=O)(=O)c1c[nH]c2ncccc12 (racemic)	12.6 µM	> 40 µM
Cc1cn(-c2nccc3c(S(=O)(=O)N4CCN(C(=O)c5ccccc5)CC4C)c[nH]c23)nn1 (racemic)	0.86 µM	> 40 µM
C[C@H]1CN(S(=O)(=O)c2c[nH]c3ncccc23)CCN1C(=O)c1ccccc1	> 20 µM	> 40 µM
C[C@@H]1CN(C(=O)c2ccccc2)CCN1S(=O)(=O)c1c[nH]c2c(-n3ccnc3)ncc(F)c12	0.036 µM	> 40 µM
NC(=O)[C@H]1CN(C(=O)c2ccccc2)CCN1S(=O)(=O)c1c[nH]c2ncccc12	> 20 µM	> 40 µM
C[C@@H]1CN(C(=O)c2ccccc2)CCN1S(=O)(=O)c1c[nH]c2c(-n3ccnc3)nccc12	0.08 µM	> 40 µM
C[C@@H]1CN(C(=O)c2ccccc2)CCN1S(=O)(=O)c1c[nH]c2c(-n3cc(CF)nn3)nccc12	0.24 µM	> 40 µM
C[C@@H]1CN(C(=O)c2ccccc2)CCN1S(=O)(=O)c1c[nH]c2cccc(F)c12	0.2 µM	> 40 µM
C[C@@H]1CN(C(=O)c2cnccn2)CCN1S(=O)(=O)c1c[nH]c2ncccc12	9.1 µM	> 40 µM
C[C@@H]1CN(C(=O)c2ccccc2)CCN1S(=O)(=O)c1c[nH]c2c(F)c(F)c(F)c(F)c12	4.7 µM	> 40 µM
CC1CN(C(=O)c2ccccc2)CCN1S(=O)(=O)c1c[nH]c2c(-n3cncn3)ncc(F)c12 (racemic)	0.08 µM	> 40 µM

SMILES	IC50 [1]	CC50 [2]
CC1CN(C(=O)c2ccccc2)CCN1S(=O)(=O)c1c[nH]c2c(-c3nccs3)nccc12 (racemic)	0.5 µM	> 40 µM
CC[C@@H]1CN(C(=O)c2ccccc2)CCN1S(=O)(=O)c1c[nH]c2ncccc12	16 µM	> 40 µM
COc1cc2c(S(=O)(=O)N3CCN(C(=O)c4ccccc4)CC3C)c[nH]c2cn1 (racemic)	> 40 µM	> 40 µM
C[C@@H]1CN(C(=O)c2ccccc2)CCN1S(=O)(=O)c1c[nH]c2c(F)ccc(F)c12	0.37 µM	> 40 µM
C[C@@H]1CN(C(=O)c2ccccc2)CCN1S(=O)(=O)c1c[nH]c2c(-n3cncn3)nccc12	0.15 µM	> 40 µM
Cc1csc(C(=O)N2CCN(S(=O)(=O)c3c[nH]c4ncccc34)[C@H](C)C2)c1	1.9 µM	> 40 µM
COc1ncc(OC)c2c(C(=O)C(=O)N3CCN(C(=O)c4ccccc4)C[C@H]3C)c[nH]c12	0.005 µM	> 40 µM
C[C@@H]1CN(C(=O)c2csc(Br)n2)CCN1S(=O)(=O)c1c[nH]c2ncccc12	0.42 µM	> 40 µM
C[C@@H]1CN(C(=O)c2ccccc2)CCN1S(=O)(=O)c1c[nH]c2c(-n3nccn3)ncc(F)c12	0.62 µM	> 40 µM
CC1CN(C(=O)c2ccc3occc3c2)CCN1S(=O)(=O)c1c[nH]c2ncccc12 (racemic)	10 µM	> 40 µM
CC1CN(C(=O)c2ccccc2)CCN1S(=O)(=O)c1c[nH]c2c(-n3cc(CN(C)C)nn3)nccc12 (racemic)	1.1 µM	> 40 µM
Cc1ncn(-c2nccc3c(S(=O)(=O)N4CCN(C(=O)c5ccccc5)CC4C)c[nH]c23)n1 (racemic)	0.24 µM	> 40 µM
C[C@@H]1CN(C(=O)c2ccccc2)CCN1C(=O)C(=O)c1c[nH]c2ncccc12	0.03 µM	> 40 µM
C[C@@H]1CN(C(=O)c2ccccc2)CCN1S(=O)(=O)c1c[nH]c2ccc(C#N)cc12	> 20 µM	> 40 µM
COC(=O)[C@@H]1CN(C(=O)c2ccccc2)CCN1S(=O)(=O)c1c[nH]c2ncccc12	> 20 µM	> 40 µM
CC1CN(C(=O)c2ccccc2)CCN1S(=O)(=O)c1c[nH]c2c(-n3ccnc3)nccc12 (racemic)	0.16 µM	> 40 µM
C[C@@H]1CN(C(=O)c2ccccn2)CCN1S(=O)(=O)c1c[nH]c2ncccc12	3.3 µM	> 40 µM
COc1cc2c(S(=O)(=O)N3CCN(C(=O)c4ccccc4)C[C@H]3C)c[nH]c2cn1	9.2 µM	> 40 µM
COCc1cn(-c2ncc(F)c3c(S(=O)(=O)N4CCN(C(=O)c5ccccc5)CC4C)c[nH]c23)nn1 (racemic)	0.58 µM	> 40 µM
COc1ncc(OC)c2c(C(=O)C(=O)N3CCN(C(=O)c4ccccc4)CC3)c[nH]c12	0.026 µM	> 40 µM
CC1CN(C(=O)c2ccccc2)CCN1S(=O)(=O)c1c[nH]c2c(-c3ccnc(N)n3)nccc12 (racemic)	0.5 µM	> 40 µM
